PGC1a Ac signal = raises PGC1a acetylation signal in U2OS cells. U2OS PGC1a acetylation AlphaScreen, overnight. activation, % at 15.6 µM. 350,000 tested, 0.21% active. AID 651723;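 active means every replicate reaching activation of at least 50%, whatever the mean replicate activation; inconclusive means replicates that disagree or another doubt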;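 further: hits raise the AlphaScreen acetylation signal above neutral controls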
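System: flag-PGC1a/GCN5 U2OS cells / Input: 7000 cells/well / Compound: single test concentration per compound / Incubation: overnight compound treatment, 37 °C / Technique: AlphaScreen on lysates with anti-acetyl-lysine antibody, acceptor and donor beads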
G6PC hep suppr = hepatocyte G6PC expression change via PGC-1a acetylation activation; AID 743463; shares compounds with PGC1a Ac signal; G6PC suppression (normalized activity, % of positive control; higher = more suppression), % at 26 µM; primary mouse hepatocytes, G6PC mRNA qPCR, forskolin; 240 tested, under 10 active;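 active means dose curves showing G6PC suppression whose half-maximal dose is at most twice the top valid dose; inconclusive means flat curves with moderate negative activity, or unreliable fits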;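 further: G6PC expression relative to GAPDH housekeeping gene as delta delta Ct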
Hep PCK1 suppr = PGC-1a acetylation activator altering hepatocyte PCK1 expression; PCK1 expression decrease, unspecified at 26 µM; shares compounds with PGC1a Ac signal; 230 tested, under 10 active; primary mouse hepatocytes, PCK1 mRNA qPCR, forskolin-stimulated;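 active means compounds lowering PCK1 expression whose fitted half-maximal concentration is at most twice the top tested dose; inconclusive means flat fit with moderate opposite-direction effect, or poor fit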;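 further: higher delta delta Ct means lower PCK1 expression so positive values indicate hits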
PGC1a hep suppr = PGC-1a acetylation activators affecting PGC-1a expression in hepatocytes | shares compounds with PGC1a Ac signal | primary mouse hepatocytes, PGC-1a mRNA qPCR, forskolin; top dose 26 µM | max activity (PGC-1a expression decrease), % | 240 tested, under 10 active | AID 743467;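 active means compound lowering PGC-1a expression with fitted half-maximal concentration at most twice its top tested dose; inconclusive means flat curve with moderate opposite-direction effect, or poor fit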
Large screens that a line does not name were inactive (follow-up assays come after a bar, where shown). A selection follows.

C[C@H]([C@@H](N)C(=O)N[C@@H](C(=O)O)[C@@H]1O[C@H](n2ccc(=O)[nH]c2=O)[C@@H](O)[C@H]1O)[C@@H](O)c1ccc(O)cn1	none
COc1ccc(S(=O)(=O)NCCC(=O)NCc2ccc(F)cc2)cc1	none
O=S1(=O)CCC(N=Cc2ccc(-c3ccc(Cl)cc3)o2)C1 (configuration not stated)	none
O=C1c2ccccc2-c2c1cccc2C(=O)N1CCN(C(=O)c2ccco2)CC1	none
CN1CCN(C(=O)C[C@@H]2CC[C@@H]3[C@H](COC[C@H](O)CN3CC3CCCCC3)O2)CC1	none
CN(C)CCCN(C(=O)CCOc1ccccc1)c1nc2ccc(F)cc2s1	none
O=C(Nc1ccc(-c2noc(CCc3ccccc3)n2)cc1)c1cccnc1	PGC1a Ac signal 131 | G6PC hep suppr inactive | Hep PCK1 suppr inactive | PGC1a hep suppr inactive
CCN(CC)S(=O)(=O)c1cccc(-c2nnc(SCc3ncc(-c4ccccc4)o3)n2C)c1	none
CC(C)(C)NS(=O)(=O)c1ccc(CCC(=O)N2CCOCC2)cc1	none
COc1cc(/C=N/NC(=O)c2ccncc2)ccc1OC(C)=O	none
COc1cc(CN2CCC(C(=O)NCCC(C)C)CC2)ccc1OCc1ccccc1	PGC1a Ac signal inconclusive | G6PC hep suppr inactive | Hep PCK1 suppr inactive | PGC1a hep suppr inactive
O=C1C=CC2(C=C1)O[C@H](Cc1ccccc1)[C@@H](Cc1ccccc1)O2	none
CN(C)C(=S)Nc1ccc(Br)c(Cl)c1	none
CCC(=O)N1C[C@H](C)[C@@H](OC)CN(C)C(=O)c2cc(NC(=O)Nc3cccc(F)c3)ccc2OC[C@H]1C	none
O=C(COc1ccc(Cl)cc1)NCCCNC(=O)c1cccnc1	PGC1a Ac signal 112.4 | G6PC hep suppr inactive | Hep PCK1 suppr inactive | PGC1a hep suppr inactive
COC(c1ccccc1)c1nnc(CCC(=O)N(C)C(C2CC2)C2CC2)o1 (configuration not stated)	none
C[C@@H]1CN([C@@H](C)CO)C(=O)c2c(c3ccccc3n2C)-c2ccccc2CO[C@@H]1CN(C)C(=O)Nc1ccccc1C(F)(F)F	PGC1a Ac signal 74.3 | G6PC hep suppr inactive | Hep PCK1 suppr inactive | PGC1a hep suppr inactive
O=C1C2C3C=CC(C4CC34)C2C(=O)N1/N=C/c1c[nH]c2ccccc12 (configuration not stated)	none
O=C(Cc1ccccn1)NCC[C@H]1CC[C@@H](NC(=O)Nc2ccc(C(F)(F)F)cc2)[C@@H](CO)O1	none
Cc1cc(C(F)(F)F)n(-c2nc(C(=O)NNS(=O)(=O)c3ccccc3[N+](=O)[O-])cs2)n1	none
Cc1ccc(S(=O)(=O)/N=C2/C=C(Sc3ncn[nH]3)C(=O)c3ccccc32)cc1	none
CN(C)c1ccc(C(=O)NC2(N3CCC3=O)CCCC2)cc1	none
O=C(Cc1ccccc1)Nc1ccc(NC(=O)c2cccs2)cc1	PGC1a Ac signal 311.9 | G6PC hep suppr inactive | Hep PCK1 suppr inactive | PGC1a hep suppr inactive
CCN(C(=O)CN1CCN(c2ccccc2O)CC1)c1c(N)n(Cc2ccccc2)c(=O)[nH]c1=O	none
Cc1cc(Sc2nnc(N)s2)c2ccccc2n1	PGC1a Ac signal 59
CCC(=O)N1C[C@H](C)[C@@H](OC)CN(C)C(=O)c2ccc(NC(=O)Nc3ccccc3)cc2OC[C@@H]1C	none
O=[N+]([O-])c1ccc(Oc2ccc(F)cc2)c2ccncc12	none
Cc1cccc(C)c1NC(=O)CS(=O)CC(=O)Nc1ccc(F)cc1F (configuration not stated)	PGC1a Ac signal 57
Cc1ccc(NC(=S)c2ccncc2)cc1	PGC1a Ac signal 66
O=C(O)C1CCCN1S(=O)(=O)c1ccc(Br)s1 (configuration not stated) (tested in a mixture with another compound)	none
Cc1nn(-c2ccccc2)c(Cl)c1C(=O)N1CCN(c2ncnc3c2cnn3-c2ccccc2)CC1	none
O=C(c1cc([N+](=O)[O-])ccc1N1CCCC1)N1CCCC1	none
O=C(C[C@H]1C=C[C@H](NC(=O)Nc2ccc(C(F)(F)F)cc2)[C@@H](CO)O1)NCc1ccccn1	none
Cc1ccc2nsnc2c1S(=O)(=O)N(Cc1ccco1)Cc1cc2cccc(C)c2[nH]c1=O	none
COc1ccccc1/C=C(/C(=O)OCC(=O)NCc1ccccc1)c1ccccc1	none
COc1ccc(Cn2nnnc2CN(Cc2cc3ccc(C)cc3[nH]c2=O)C2CCCC2)cc1	none
C/C=C/Cn1c(SCc2ccc(Cl)cc2)nc2c1c(=O)[nH]c(=O)n2C	none
Cc1ccc(Cl)cc1NC(=O)Cn1nc(-c2cccs2)ccc1=O	none | G6PC hep suppr inactive | Hep PCK1 suppr inactive | PGC1a hep suppr inactive
CO[C@@H]1CN(C)C(=O)c2ccc(NS(C)(=O)=O)cc2OC[C@@H](C)N(Cc2nccs2)C[C@@H]1C	none
Cc1ccc(-n2nc3ccc(N)cc3n2)cc1	none
Nc1cc2ccncc2c2ccccc12	none
COc1ccc(S(=O)(=O)Nc2ccc3c(c2)C(=O)N([C@H](C)CO)C[C@@H](C)[C@H](CN(C)C(=O)Nc2ccc(C(F)(F)F)cc2)OCCCC[C@@H](C)O3)cc1	none
N#Cc1cccc(-c2ccc([C@@H]3[C@@H]4CN(S(=O)(=O)c5ccc(-c6ccccc6)cc5)C[C@H]3N4)cc2)c1	none
CC(C)c1ccc(NC(=O)CSc2nc3ccsc3c(=O)n2Cc2ccc(C(=O)O)cc2)cc1	none
COc1cc(NC(=O)NCc2ccco2)ccc1-c1ccc(NC(=O)NCc2ccco2)cc1OC	none
COC(=O)c1ccc(NC(=O)c2cccnc2)cc1	PGC1a Ac signal 127 | Hep PCK1 suppr inactive | PGC1a hep suppr inconclusive
CCOc1ccc(N2C(=O)Cc3ccccc3C2=O)cc1	none
Cc1cc(C)nc(NC(=S)Nc2ccccc2)n1	none
C=CCOC(=O)C1=C(C)NC(SCC)=C(C#N)C1c1ccc(Cl)cc1 (configuration not stated)	none
COc1ccccc1C(=O)N1C(CC(=O)Nc2cc(Cl)ccc2C)C(=O)NC2CCCCC21 (configuration not stated)	none
C[C@@H]1CN([C@H](C)CO)C(=O)c2cc(NC(=O)Nc3ccc(F)cc3)ccc2O[C@@H](C)CCCCO[C@@H]1CN(C)C(=O)NC1CCCCC1	none
CC(=O)N1N=C(c2ccco2)CC1c1ccco1 (configuration not stated)	none
O=C(CSc1nnc(-c2ccco2)n1-c1ccccc1)Nc1c(Cl)cc(Cl)cc1C(=O)O	none
C[C@H](CO)N1C[C@H](C)[C@@H](CN(C)C(=O)Nc2ccc(-c3cccs3)cc2)OCc2cnnn2CCCC1=O	none
CCOC(=O)c1ccccc1NS(=O)(=O)c1ccc(OCC)cc1	PGC1a Ac signal inconclusive | G6PC hep suppr inactive | Hep PCK1 suppr inactive | PGC1a hep suppr inactive
O=C(Cc1ccccc1)N1CCN(c2ccc([N+](=O)[O-])cc2)CC1	PGC1a Ac signal 118
COc1cccc(OC)c1NC(=O)C1CCCN1C(=O)NCc1ccccc1 (configuration not stated)	none
